Test results: ChEMBL document CHEMBL5029182, “Discovery of aryl aminothiazole γ-secretase modulators with novel effects on amyloid β-peptide production” (Bioorg Med Chem Lett, 2021)
Calls of active or inactive are those of the source. No cut-off for these calls is given here.

How the values were obtained:
Type in all cases: cell-based
[1] = target: T1, Gamma-secretase (Homo sapiens) (UniProt Q96BI3+Q9NZ42+Q8WW43+P49768+Q92542+P49810); assay: Modulation of gamma secretase in HEK293 cells expressing APP-C99 assessed as increase in Abeta37 levels at 5 uM incubated for 2 hrs by sandwich ELISA
Outline: (§1)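 HEK293 cells stably expressing C99 with signal sequence, grown in 24-well plates. Single compound concentration 5 μM as initial screen. Aβ37, Aβ38, Aβ40 and Aβ42 secreted into medium each quantified by a specific two-antibody sandwich ELISA. Levels compared with DMSO vehicle alone.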

[2] = target: T1, Gamma-secretase (Homo sapiens); assay: Modulation of gamma secretase in HEK293 cells expressing APP-C99 assessed as increase in Abeta38 levels at 5 uM incubated for 2 hrs by sandwich ELISA; outline: as §1
[3] = target: T1, Gamma-secretase (Homo sapiens); assay: Modulation of gamma secretase in HEK293 cells expressing APP-C99 assessed as decrease in Abeta40 levels at 5 uM incubated for 2 hrs by sandwich ELISA; outline: as §1
[4] = target: T1, Gamma-secretase (Homo sapiens); assay: Modulation of gamma secretase in HEK293 cells expressing APP-C99 assessed as decrease in Abeta42 levels at 5 uM incubated for 2 hrs by sandwich ELISA; outline: as §1
[5] = target: T1, Gamma-secretase (Homo sapiens); assay: Modulation of gamma secretase in HEK293 cells expressing APP-C99 assessed as effect on amyloid beta peptide levels at up to 10 uM incubated for 2 hrs by sandwich ELISA; details: dose microM <=10, time 2.0 hrs
Outline: (§2)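 Concentration-response in HEK293 cells stably expressing C99 (APP C-terminal 99 residues with signal sequence), up to a maximum of 10 μM. Secreted Aβ37, Aβ38, Aβ40 and Aβ42 in medium each measured by a specific sandwich ELISA. Total secreted Aβ also determined by ELISA. Levels compared against DMSO vehicle alone.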

[6] = target: T1, Gamma-secretase (Homo sapiens); assay: Modulation of gamma secretase in HEK293 cells expressing APP-C99 assessed as increase in Abeta37 levels at up to 10 uM incubated for 2 hrs by sandwich ELISA; details: filed as modulator, dose microM <=10, time 2.0 hrs; outline: as §2
[7] = target: T1, Gamma-secretase (Homo sapiens); assay: Modulation of gamma secretase in HEK293 cells expressing APP-C99 assessed as increase in Abeta38 levels at up to 10 uM incubated for 2 hrs by sandwich ELISA; details: dose microM <=10, time 2.0 hrs; outline: as §2
[8] = target: T1, Gamma-secretase (Homo sapiens); assay: Modulation of gamma secretase in HEK293 cells expressing APP-C99 assessed as decrease in Abeta40 levels at up to 10 uM incubated for 2 hrs by sandwich ELISA; details: dose microM <=10, time 2.0 hrs; outline: as §2
[9] = target: T1, Gamma-secretase (Homo sapiens); assay: Modulation of gamma secretase in HEK293 cells expressing APP-C99 assessed as decrease in Abeta42 levels at up to 10 uM incubated for 2 hrs by sandwich ELISA; details: dose microM <=10, time 2.0 hrs; outline: as §2
[10] = target: T1, Gamma-secretase (Homo sapiens); assay: Modulation of gamma secretase in HEK293 cells expressing APP-C99 assessed as increase in Abeta37 levels incubated for 2 hrs by sandwich ELISA; details: filed as modulator
Outline: (§3)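 HEK293 cells transiently transfected with C99 (APP C-terminal fragment carrying a signal sequence for membrane insertion) and treated over a concentration range. Secreted Aβ37, Aβ38, Aβ40 and Aβ42 in medium each detected by a specific two-antibody sandwich ELISA. Levels expressed relative to DMSO vehicle alone.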

[11] = target: T1, Gamma-secretase (Homo sapiens); assay: Modulation of gamma secretase in HEK293 cells expressing APP-C99 assessed as increase in Abeta38 levels incubated for 2 hrs by sandwich ELISA; details: filed as modulator; outline: as §3
[12] = target: T1, Gamma-secretase (Homo sapiens); assay: Modulation of gamma secretase in HEK293 cells expressing APP-C99 assessed as decrease in Abeta40 levels incubated for 2 hrs by sandwich ELISA; outline: as §3
[13] = target: T1, Gamma-secretase (Homo sapiens); assay: Modulation of gamma secretase in HEK293 cells expressing APP-C99 assessed as decrease in Abeta42 levels incubated for 2 hrs by sandwich ELISA; outline: as §3

SMILES | Activity ([1]; filed as modulator) | Activity ([2]; filed as modulator) | Activity [3] | Activity [4] | other results
Cc1cn(-c2ccc(-c3csc(Nc4cc(C)c(C)cc4C)n3)cc2F)cn1 | – | – | – | – | Activity ([5]; filed as modulator): Active
Cc1cn(-c2ccc(-c3csc(Nc4cc(F)c(F)cc4F)n3)cc2F)cn1 | – | – | – | – | Activity [6]: Active; Activity [7]: inactive; Activity [8]: inactive; Activity [9]: inactive
Cc1cn(-c2ccc(-c3csc(Nc4ccc(F)cc4C)n3)cc2F)cn1 | – | – | – | – | Activity [10]: Dose-Dependent Effect; Activity [11]: Dose-Dependent Effect; Activity [12]: inactive; Activity [13]: inactive
CCc1cc(Nc2nc(-c3ccc(-n4cnc(C)c4)c(F)c3)cs2)c(F)cc1C | – | – | – | – | Activity ([3]; filed as modulator): Active; Activity ([4]; filed as modulator): Active
Cc1cn(-c2ccc(-c3csc(NCc4ccccc4)n3)cc2F)cn1 | – | – | – | – | Activity ([5]; filed as modulator): Active
Cc1cn(-c2ccc(-c3csc(Nc4ccc(F)c(F)c4)n3)cc2F)cn1 | – | – | inactive | inactive | Activity [1]: inactive; Activity [2]: inactive
Cc1cn(-c2ccc(-c3csc(Nc4ccc([N+](=O)[O-])cc4)n3)cc2F)cn1 | – | – | – | – | Activity ([5]; filed as modulator): Active
Cc1ccc(Nc2nc(-c3ccc(-n4cnc(C)c4)c(F)c3)cs2)c(C)c1 | – | – | – | – | Activity [5]: inactive
Cc1cn(-c2ccc(-c3csc(Nc4ccc(F)cc4F)n3)cc2F)cn1 | Active | Active | inactive | inactive | –
Cc1ccc(Nc2nc(-c3ccc(-n4cnc(C)c4)c(F)c3)cs2)c(F)c1 | – | – | – | – | Activity [10]: Dose-Dependent Effect; Activity [11]: Dose-Dependent Effect; Activity [12]: inactive; Activity [13]: inactive
Cc1cn(-c2ccc(-c3csc(Nc4cc(Cl)c(Cl)cc4Cl)n3)cc2F)cn1 | – | – | inactive | inactive | Activity [1]: inactive; Activity [2]: inactive
Cc1cn(-c2ccc(-c3csc(Nc4cc(F)ccc4C)n3)cc2F)cn1 | – | – | – | – | Activity [10]: Dose-Dependent Effect; Activity [11]: Dose-Dependent Effect; Activity [12]: inactive; Activity [13]: inactive
Cc1cn(-c2ccc(-c3csc(Nc4cccc(F)c4)n3)cc2F)cn1 | Active | Active | inactive | inactive | –
Cc1cn(-c2ccc(-c3csc(Nc4c(F)cc(F)cc4F)n3)cc2F)cn1 | Active | Active | – | – | Activity ([3]; filed as modulator): Active; Activity ([4]; filed as modulator): Active
Cc1cn(-c2ccc(-c3csc(Nc4cccc(F)c4F)n3)cc2F)cn1 | – | – | inactive | inactive | Activity [1]: inactive; Activity [2]: inactive
Cc1cn(-c2ccc(-c3csc(Nc4ccc(O)cc4)n3)cc2F)cn1 | – | – | – | – | Activity ([5]; filed as modulator): Active
Cc1cn(-c2ccc(-c3csc(NC4C5CC6CC(C5)CC4C6)n3)cc2F)cn1 (stereo unspecified) | – | – | – | – | Activity ([5]; filed as modulator): Active
CCc1cc(Nc2nc(-c3ccc(-n4cnc(C)c4)c(F)c3)cs2)c(C)cc1C | – | – | – | – | Activity ([5]; filed as modulator): Active
Cc1cn(-c2ccc(-c3csc(Nc4ccc(Cl)cc4Cl)n3)cc2F)cn1 | Active | Active | inactive | inactive | –
Cc1cn(-c2ccc(-c3csc(NC4CCCCC4)n3)cc2F)cn1 | – | – | – | – | Activity ([5]; filed as modulator): Active
Cc1cn(-c2ccc(-c3csc(Nc4ccc(F)cc4)n3)cc2F)cn1 | Active | Active | inactive | inactive | –
Cc1ccc(F)c(Nc2nc(-c3ccc(-n4cnc(C)c4)c(F)c3)cs2)c1 | – | – | – | – | Activity [10]: Dose-Dependent Effect; Activity [11]: Dose-Dependent Effect; Activity [12]: inactive; Activity [13]: inactive
Cc1cn(-c2ccc(-c3csc(Nc4ccccc4)n3)cc2F)cn1 | – | – | – | – | Activity [5]: inactive
Cc1cn(-c2ccc(-c3csc(Nc4c(F)cccc4F)n3)cc2F)cn1 | – | – | inactive | inactive | Activity [1]: inactive; Activity [2]: inactive
Cc1cn(-c2ccc(-c3csc(Nc4ccccc4F)n3)cc2F)cn1 | Active | Active | inactive | inactive | –
Cc1cn(-c2ccc(-c3csc(Nc4cc(F)ccc4F)n3)cc2F)cn1 | – | – | inactive | inactive | Activity [1]: inactive; Activity [2]: inactive

Continued, in another order:

Activity ([1]; filed as modulator) | Activity ([2]; filed as modulator) | Activity [3] | Activity [4] | SMILES | other results
Active | Active | inactive | inactive | Cc1cn(-c2ccc(-c3csc(Nc4cc(C)c(C)cc4F)n3)cc2F)cn1 | –
– | – | inactive | inactive | Cc1cn(-c2ccc(-c3csc(Nc4cc(F)c(C)cc4C)n3)cc2F)cn1 | Activity [1]: inactive; Activity [2]: inactive
Active | Active | inactive | inactive | Cc1cn(-c2ccc(-c3csc(Nc4cc(Br)c(Br)cc4Br)n3)cc2F)cn1 | –
Active | Active | inactive | inactive | Cc1cn(-c2ccc(-c3csc(Nc4cc(C)c(F)cc4C)n3)cc2F)cn1 | –
